These results are taken from ChEMBL document CHEMBL1268946, “Discovery of 2-substituted benzoxazole carboxamides as 5-HT3 receptor antagonists” (Bioorg Med Chem Lett, 2010).

Series [1] deals with Mus musculus. Put plainly: Cardioprotective effect in po dosed mouse assessed as inhibition of 5-HT-induced bradycardia administered 1 hr prior to 5-HT challenge. The series is classed as functional. The method in brief: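 Murine von Bezold–Jarisch reflex assay. Test agents were given orally 1 h before a 0.1 mg/kg 5-HT challenge. Read-out was block of 5-HT-induced transient bradycardia.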

A short description of series [2]: Intrinsic clearance in human liver microsomes. In kind it is ADME, Microsome.
A short description of series [3]: Bioavailability in rat at 10 mg/kg, po or 1 mg/kg, iv. Conditions: in vivo. In kind it is ADME, organism-based.
Series [4] concerns the target T1, 5-hydroxytryptamine receptor 3A (Homo sapiens, UniProt P46098).
T1 sequence (P46098 whole entry): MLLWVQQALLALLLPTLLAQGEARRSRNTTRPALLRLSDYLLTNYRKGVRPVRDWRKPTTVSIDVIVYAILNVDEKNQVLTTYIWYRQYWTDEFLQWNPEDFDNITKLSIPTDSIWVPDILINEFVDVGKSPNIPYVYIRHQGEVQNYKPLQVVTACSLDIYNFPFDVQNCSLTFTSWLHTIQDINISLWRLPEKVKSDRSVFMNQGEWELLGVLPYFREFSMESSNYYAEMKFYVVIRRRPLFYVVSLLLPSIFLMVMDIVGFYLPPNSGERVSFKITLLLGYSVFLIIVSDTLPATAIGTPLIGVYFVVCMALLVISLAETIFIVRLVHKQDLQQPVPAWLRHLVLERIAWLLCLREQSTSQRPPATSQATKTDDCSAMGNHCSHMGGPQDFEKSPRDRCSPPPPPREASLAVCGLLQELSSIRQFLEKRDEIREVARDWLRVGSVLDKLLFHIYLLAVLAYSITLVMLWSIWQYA
Put plainly: Binding affinity to human HT3A receptor.

For series [5], the target named is Voltage-gated inwardly rectifying potassium channel KCNH2 (Homo sapiens, UniProt Q12809). Put plainly: Inhibition of human ERG expressed in HEK cells by patch clamp technique.
For another series, the target named is Cytochrome P450 3A4 (Homo sapiens, UniProt P08684). The series is described as follows: Inhibition of human CYP3A4. The series is classed as ADME.
Series [6] in a line: Inhibition of human CYP450. In kind it is ADME.
The species named for series [7] is Mus musculus. Conditions: 0.56 mg/kg.
For series [8], the species on record is Mus musculus. Conditions: 1.9 mg/kg.
For another series, the target named is Cytochrome P450 2C19 (Homo sapiens, UniProt P33261). Put plainly: Inhibition of human CYP2C19. The series is classed as ADME.
The next series is filed under the species Homo sapiens. Put plainly: Inhibition of human nicotinic acetylcholine receptor at 1 uM. Put shortly: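 Single-concentration screen at 1 µM within a 68-membered off-target receptor panel; inhibition above 50% counted as significant.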

SMILES strings stand for the structures. Active and inactive are the calls of the source. The rule behind the calls is not given here. A value given as a limit tells only on which side of the number the result lay.

The ED50 is the midpoint of the dose-response relation. A word on the microsomal CLint: it is the capacity of the preparation to metabolise the compound, expressed as a volume cleared per time. The term bioavailability denotes the share of a dose that reaches the circulation, judged against a reference dose that is usually intravenous. A higher bioavailability goes with much systemic uptake. As a reminder, the Ki is the equilibrium dissociation constant of an inhibitor or competing ligand from its target. Broadly, the IC50 is the point on the concentration scale where inhibition reaches its midpoint. Higher therefore signals weaker potency. By inhibition is commonly meant the share of the control response that was lost under treatment.

Chain of Voltage-gated inwardly rectifying potassium channel KCNH2 (Q12809 whole entry): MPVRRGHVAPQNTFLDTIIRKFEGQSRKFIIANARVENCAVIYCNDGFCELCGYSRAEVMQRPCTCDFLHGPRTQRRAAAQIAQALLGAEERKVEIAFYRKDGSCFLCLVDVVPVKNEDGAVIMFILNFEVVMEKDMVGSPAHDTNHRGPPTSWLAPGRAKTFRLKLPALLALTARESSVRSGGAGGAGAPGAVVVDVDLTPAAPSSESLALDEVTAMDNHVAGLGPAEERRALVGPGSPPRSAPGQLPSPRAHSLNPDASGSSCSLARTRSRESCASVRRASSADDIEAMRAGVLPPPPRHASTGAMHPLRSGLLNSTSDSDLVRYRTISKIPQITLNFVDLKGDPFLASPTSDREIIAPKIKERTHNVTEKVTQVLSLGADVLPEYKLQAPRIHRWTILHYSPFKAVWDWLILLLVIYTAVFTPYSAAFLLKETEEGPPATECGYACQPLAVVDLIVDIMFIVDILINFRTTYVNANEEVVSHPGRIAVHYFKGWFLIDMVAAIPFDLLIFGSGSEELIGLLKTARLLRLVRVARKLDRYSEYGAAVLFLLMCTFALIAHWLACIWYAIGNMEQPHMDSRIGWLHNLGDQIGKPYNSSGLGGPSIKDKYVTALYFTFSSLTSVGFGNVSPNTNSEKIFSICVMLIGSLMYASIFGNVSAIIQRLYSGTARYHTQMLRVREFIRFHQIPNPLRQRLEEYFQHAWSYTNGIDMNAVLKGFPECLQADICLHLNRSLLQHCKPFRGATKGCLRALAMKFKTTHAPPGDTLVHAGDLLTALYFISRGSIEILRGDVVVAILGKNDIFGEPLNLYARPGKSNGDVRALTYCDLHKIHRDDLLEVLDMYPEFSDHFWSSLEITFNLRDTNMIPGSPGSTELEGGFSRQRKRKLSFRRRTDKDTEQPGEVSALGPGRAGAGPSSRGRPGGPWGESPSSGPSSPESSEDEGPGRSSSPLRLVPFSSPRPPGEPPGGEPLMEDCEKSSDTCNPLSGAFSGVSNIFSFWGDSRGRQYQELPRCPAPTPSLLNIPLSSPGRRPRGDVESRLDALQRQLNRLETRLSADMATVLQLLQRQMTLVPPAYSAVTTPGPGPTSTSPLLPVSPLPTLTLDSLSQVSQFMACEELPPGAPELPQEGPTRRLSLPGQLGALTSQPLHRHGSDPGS
Chain of Cytochrome P450 3A4 (P08684 whole entry): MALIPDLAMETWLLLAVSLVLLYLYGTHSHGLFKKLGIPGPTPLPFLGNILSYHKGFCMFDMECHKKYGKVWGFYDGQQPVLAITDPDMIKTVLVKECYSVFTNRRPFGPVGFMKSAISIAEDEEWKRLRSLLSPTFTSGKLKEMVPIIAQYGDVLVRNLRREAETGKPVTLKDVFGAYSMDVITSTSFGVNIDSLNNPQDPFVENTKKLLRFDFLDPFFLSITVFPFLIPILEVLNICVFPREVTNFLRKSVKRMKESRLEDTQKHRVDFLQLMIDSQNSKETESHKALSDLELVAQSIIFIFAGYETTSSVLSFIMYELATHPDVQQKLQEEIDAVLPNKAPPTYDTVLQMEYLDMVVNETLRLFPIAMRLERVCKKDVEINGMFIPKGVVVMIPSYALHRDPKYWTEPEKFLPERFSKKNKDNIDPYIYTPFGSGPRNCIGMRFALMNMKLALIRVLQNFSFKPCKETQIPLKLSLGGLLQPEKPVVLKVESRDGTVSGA
Chain of Cytochrome P450 2C19 (P33261 whole entry): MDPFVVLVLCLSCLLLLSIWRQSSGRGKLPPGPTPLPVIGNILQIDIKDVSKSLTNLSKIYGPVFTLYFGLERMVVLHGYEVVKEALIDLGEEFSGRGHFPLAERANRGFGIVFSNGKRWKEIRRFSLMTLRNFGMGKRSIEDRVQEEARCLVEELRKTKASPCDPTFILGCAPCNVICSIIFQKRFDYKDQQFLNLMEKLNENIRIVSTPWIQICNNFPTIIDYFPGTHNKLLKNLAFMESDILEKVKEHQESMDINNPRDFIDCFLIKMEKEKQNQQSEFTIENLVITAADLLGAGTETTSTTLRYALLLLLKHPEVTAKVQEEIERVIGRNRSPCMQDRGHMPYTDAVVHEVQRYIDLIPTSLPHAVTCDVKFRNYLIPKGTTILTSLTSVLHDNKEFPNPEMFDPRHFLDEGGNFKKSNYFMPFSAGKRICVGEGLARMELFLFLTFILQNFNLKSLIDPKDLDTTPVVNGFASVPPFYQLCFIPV

In the case of `Cc1[nH]cnc1CN1CCc2c(c3ccccc3n2C)C1=O` [ALOSETRON], the ED50 in the series on Mus musculus [1] worked out at 0.02 mg/kg. The molecule also came in with a microsomal CLint in series [2] of 3 µL/min/mg. The molecule also gave a bioavailability in series [3] of 100%.
`O=C(N[C@@H]1CN2CCC1CC2)c1cccc2oc(C3CC3)nc12` registered a Ki in [4] of 32.7 nM. The same molecule came in with a microsomal CLint in series [2] of 4.5 µL/min/mg. Moreover, the half-maximal inhibitory concentration (IC50) in series [5] is 700 nM; against Cytochrome P450 3A4, more than 100000 nM. The same molecule displayed a bioavailability in series [3] of 13%.
With `C[C@@H]1CN(c2nc3c(C(=O)N[C@@H]4C[C@H]5CCC[C@@H](C4)N5C)cccc3o2)C[C@H](C)O1`, in series [4], the Ki was 35.3 nM.
`COc1ccc(-c2nc3c(C(=O)N[C@@H]4C[C@H]5CCC[C@@H](C4)N5C)cccc3o2)cc1` gave an inhibitory constant (Ki) in series [4] of 18.8 nM.
In turn, `CCNc1nc2c(C(=O)N[C@@H]3CN4CCC3CC4)cccc2o1` gave a Ki in series [4] of 36.4 nM.
In turn, `CN1[C@@H]2CCC[C@H]1C[C@H](NC(=O)c1cccc3oc(-c4ccc(F)cc4)nc13)C2` displayed a Ki in [4] of 16.3 nM.
Turning to `O=C(N[C@@H]1CN2CCC1CC2)c1cccc2oc(N3CCOCC3)nc12`, in [2], the intrinsic metabolic clearance (microsomal CLint) is 0.6 µL/min/mg. The IC50 in series [5] was 3200 nM; against Cytochrome P450 3A4 it was more than 100000 nM. Also, the bioavailability in series [3] came to 100%.
For `C[C@H]1COC[C@H](C)N1c1nc2c(C(=O)N[C@@H]3C[C@H]4CCC[C@@H](C3)N4C)cccc2o1`, the Ki in series [4] was 0.6 nM.
For `CC(C)N(C)c1nc2c(C(=O)N[C@@H]3CN4CCC3CC4)cccc2o1`, in [4], the affinity, expressed as Ki, was 66.5 nM.
Take `CC(C)[C@H]1COCCN1c1nc2c(C(=O)N[C@@H]3C[C@H]4CCC[C@@H](C3)N4C)cccc2o1`: in [4], affinity was put at a Ki of 5 nM.
Molecule `CN1[C@@H]2CCC[C@H]1C[C@H](NC(=O)c1cccc3oc(N4CCOC[C@@H]4C(C)(C)C)nc13)C2` gave an inhibitory constant (Ki) in series [4] of 2 nM.
Turning to `Nc1nc2c(C(=O)N[C@@H]3CN4CCC3CC4)cccc2o1`, the 50% effective dose (ED50) with Mus musculus [1] was 1.08 mg/kg. Further, the affinity in [4], expressed as Ki, was 13.8 nM. The same molecule came in with a microsomal CLint in series [2] of less than 2 µL/min/mg. In [6], this molecule displayed a 50% inhibitory concentration (IC50) of more than 100000 nM.
As to `CC[C@H]1COCCN1c1nc2c(C(=O)N[C@@H]3C[C@H]4CCC[C@@H](C3)N4C)cccc2o1`, the Ki in series [4] came to 4.6 nM. This counts as single-digit nanomolar.
`C[C@H]1CNCCN1c1nc2c(C(=O)N[C@@H]3C[C@H]4CCC[C@@H](C3)N4C)cccc2o1`: the affinity in [4] corresponds to a Ki of 16.5 nM.
For the molecule `C[C@@H]1CNC[C@H](C)N1c1nc2c(C(=O)N[C@@H]3C[C@H]4CCC[C@@H](C3)N4C)cccc2o1`, the inhibition constant (Ki) in series [4] is 37.3 nM.
In series [4], `CN1[C@@H]2CCC[C@H]1C[C@H](NC(=O)c1cccc3oc(-c4ccccc4)nc13)C2` showed a Ki of 15.1 nM.
Consider `Cc1nccn1CC1CCc2c(c3ccccc3n2C)C1=O` (stereo not given) [ONDANSETRON], for which the median effective dose (ED50) with Mus musculus [1] stood at 0.54 mg/kg. In [2], the intrinsic metabolic clearance (microsomal CLint) stood at 5.8 µL/min/mg. In addition, the bioavailability in series [3] was 21%.
For the molecule `CN1[C@@H]2CCC[C@H]1C[C@H](NC(=O)c1cccc3nc(-c4ccccc4)oc13)C2`, the inhibitory constant (Ki) in series [4] was found to be 40.4 nM.
Take `CN1[C@@H]2CCC[C@H]1C[C@H](NC(=O)c1cccc3oc(-c4ccc(Cl)cc4)nc13)C2`: the affinity in [4] corresponds to a Ki of 18 nM.
In turn, `CC(C)C[C@H]1COCCN1c1nc2c(C(=O)N[C@@H]3C[C@H]4CCC[C@@H](C3)N4C)cccc2o1` returned a Ki in [4] of 3.5 nM.
`CNc1nc2c(C(=O)N[C@@H]3CN4CCC3CC4)cccc2o1` showed an inhibitory constant (Ki) in series [4] of 36.4 nM.
Take `CCC[C@H]1COCCN1c1nc2c(C(=O)N[C@@H]3C[C@H]4CCC[C@@H](C3)N4C)cccc2o1`: the Ki in series [4] came out at 3.9 nM.
As to `CCN(CC)c1nc2c(C(=O)N[C@@H]3CN4CCC3CC4)cccc2o1`, the Ki in [4] worked out at 12.4 nM.
For the molecule `Nc1nc2c(C(=O)N[C@@H]3CN4CCC3CC4)cc(Cl)cc2o1`, the median effective dose (ED50) in the series with Mus musculus [1] is 0.4 mg/kg. The inhibition constant Ki in series [4] came to 4.7 nM. Also, the inhibition entry in the series listed under Mus musculus [7] was “Active”. Moreover, the microsomal CLint in series [2] was found to be 3 µL/min/mg. The half-inhibitory concentration (IC50) is 4800 nM in series [5] and more than 30000 nM in series [6].
As to `C[C@H]1CNC[C@H](C)N1c1nc2c(C(=O)N[C@@H]3C[C@H]4CCC[C@@H](C3)N4C)cccc2o1`, the ED50 in the series with Mus musculus [1] was found to be 0.85 mg/kg. The inhibition constant (Ki) in [4] came out at 2.4 nM. For the same molecule, the inhibition result in the series filed under Mus musculus [8] was “Active”. Also, the intrinsic clearance (microsomal CLint) in series [2] was less than 2 µL/min/mg. Further, the half-inhibitory concentration (IC50) in series [5] came out at 6400 nM; at Cytochrome P450 2C19 it was 1400 nM.
Turning to `CN1[C@@H]2CCC[C@H]1C[C@H](NC(=O)c1cccc3nc(-c4ccc(Cl)cc4)oc13)C2`, affinity in series [4] was put at a Ki of 73.8 nM.
On the same count and under the same terms, the figure for `C[C@@H]1CNC[C@@H](C)N1c1nc2c(C(=O)N[C@@H]3C[C@H]4CCC[C@@H](C3)N4C)cccc2o1` is 59.4 nM.
In series [4], `COc1ccccc1-c1nc2c(C(=O)N[C@@H]3C[C@H]4CCC[C@@H](C3)N4C)cccc2o1` showed a Ki of 14.9 nM. In series [2], this molecule showed a microsomal CLint of 2.8 µL/min/mg. The IC50 came to 400 nM in series [5] and 1100 nM against Cytochrome P450 3A4. In series [3], this molecule showed a bioavailability of 44%.
`CN1[C@@H]2CCC[C@H]1C[C@H](NC(=O)c1cccc3oc(C4CC4)nc13)C2` yielded an inhibition constant (Ki) in [4] of 8.3 nM. The molecule further yielded an intrinsic clearance (microsomal CLint) in series [2] of 23.5 µL/min/mg. Moreover, the IC50 on Cytochrome P450 3A4 is more than 50000 nM. In series [3], this molecule came in with a bioavailability of 32%.
For the molecule `COc1ccccc1-c1nc2c(C(=O)N[C@@H]3CN4CCC3CC4)cccc2o1`, in series [4], the inhibitory constant (Ki) was found to be 47.3 nM. The intrinsic metabolic clearance (microsomal CLint) in series [2] is 10.1 µL/min/mg. Also, the IC50 in [5] was 200 nM; against Cytochrome P450 3A4 it was more than 50000 nM. The molecule also displayed a bioavailability in series [3] of 100%.
Turning to `COc1ccc(-c2nc3cccc(C(=O)N[C@@H]4C[C@H]5CCC[C@@H](C4)N5C)c3o2)cc1`, in [4], the Ki is 58.5 nM.
As to `CN1[C@@H]2CCC[C@H]1C[C@H](NC(=O)c1cccc3oc(N4CCNCC4)nc13)C2`, in series [4], the Ki amounted to 72.2 nM.
With `CC[C@H]1COC[C@H](C)N1c1nc2c(C(=O)N[C@@H]3C[C@H]4CCC[C@@H](C3)N4C)cccc2o1`, the inhibitory constant (Ki) in [4] is 1 nM.
In turn, `CN1[C@@H]2CCC[C@H]1C[C@H](NC(=O)c1cccc3oc(N4CCOCC4)nc13)C2` registered a Ki in series [4] of 40 nM. In the series listed under Homo sapiens, this molecule had an inhibition of more than 50%. For the same molecule, the microsomal CLint in series [2] came out at 1 µL/min/mg. Moreover, the IC50 in series [5] was 1400 nM; on Cytochrome P450 3A4 it was more than 50000 nM. In series [3], the bioavailability is 35%.
Molecule `CN1[C@@H]2CCC[C@H]1C[C@H](NC(=O)c1cccc3nc(-c4ccc(F)cc4)oc13)C2` came in with a Ki in series [4] of 94.9 nM.
